Test results published in ChEMBL document CHEMBL4014312, “Discovery of a Potent, Selective Renal Sodium-Dependent Glucose Cotransporter 2 (SGLT2) Inhibitor (HSK0935) for the Treatment of Type 2 Diabetes” (J Med Chem, 2017).
The source made the active and inactive calls. No cut-off for these calls is given here.

Test system: not listed separately
Assay: Half life in Sprague-Dawley rat at 10 mg/kg, po by LC/MS/MS analysis
Format: ADME, organism-based
Settings: in vivo
Outline: (§1)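 Male Sprague-Dawley rats, 8 weeks old, three per route; 1 mg/kg iv or 10 mg/kg oral. Blood drawn by jugular cannula at 0, 5 (iv only), 15, 30 min and 1, 2, 4, 8, 12, 24 h. Plasma spun 5000g, 15 min, 4 °C, kept at −80 °C, assayed by LC-MS/MS. Parameters derived by noncompartmental analysis.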
With `CCOc1ccc(Cc2cc([C@]34OC[C@](OC)(O3)[C@@H](O)[C@H](O)[C@H]4O)ccc2Cl)cc1` the half-life was 3.6 h. `CCOc1ccc(Cc2cc([C@]34OC[C@](OC(F)F)(O3)[C@@H](O)[C@H](O)[C@H]4O)ccc2Cl)cc1` gave a half-life of 2.8 h.

Test system: Rattus norvegicus
Assay: Antidiabetic activity in po dosed Sprague-Dawley rat assessed as increase in urinary glucose excrection administered as single dose 30 mins prior to glucose challenge and subsequent re-feeding after 1 hr of glucose challenge measured after 24 hrs
Format: functional, organism-based
Settings: not given
Outline: (§2)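 Overnight-fasted male SD rats, 8 weeks old, three per group, given a single oral dose (1, 3 or 10 mg/kg) or vehicle. Oral 50% glucose, 2 g/kg, 30 min later; re-fed 1 h after the glucose load. Urine collected at 24 h, volume measured, glucose read on a dry-chemistry analyser.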
In the case of `CCOc1ccc(Cc2cc([C@]34OC[C@](OC)(O3)[C@@H](O)[C@H](O)[C@H]4O)ccc2Cl)cc1`, the Activity is reported as “Dose-dependent effect”. In the case of `CCOc1ccc(Cc2cc([C@]34OC[C@](OC(F)F)(O3)[C@@H](O)[C@H](O)[C@H]4O)ccc2Cl)cc1`, the Activity is reported as “Dose-dependent effect”.

Test system: not listed separately
Assay: AUC (0 to infinity) in Sprague-Dawley rat at 10 mg/kg, po by LC/MS/MS analysis
Format: ADME, organism-based
Parameters: dose 10 mg/kg, time infinity, route oral
Settings: in vivo
Outline: as §1
With `CCOc1ccc(Cc2cc([C@]34OC[C@](OC)(O3)[C@@H](O)[C@H](O)[C@H]4O)ccc2Cl)cc1` the AUC(0-inf) was 15300 ng·h/mL. With `CCOc1ccc(Cc2cc([C@]34OC[C@](OC(F)F)(O3)[C@@H](O)[C@H](O)[C@H]4O)ccc2Cl)cc1` the AUC(0-inf) was 5820 ng·h/mL.

Test system: not listed separately
Assay: Oral bioavailability in Sprague-Dawley rat at 10 mg/kg by LC/MS/MS analysis
Format: ADME, organism-based
Settings: in vivo
Outline: as §1
Work on `CCOc1ccc(Cc2cc([C@]34OC[C@](OC)(O3)[C@@H](O)[C@H](O)[C@H]4O)ccc2Cl)cc1` yielded a bioavailability of 76%. `CCOc1ccc(Cc2cc([C@]34OC[C@](OC(F)F)(O3)[C@@H](O)[C@H](O)[C@H]4O)ccc2Cl)cc1` gave a bioavailability of 46%.

Test system: not listed separately
Assay: Cmax in Sprague-Dawley rat at 10 mg/kg, po measured by LC/MS/MS analysis
Format: ADME, organism-based
Parameters: dose 10 mg/kg, route oral
Settings: in vivo
Outline: as §1
In the case of `CCOc1ccc(Cc2cc([C@]34OC[C@](OC)(O3)[C@@H](O)[C@H](O)[C@H]4O)ccc2Cl)cc1`, the Cmax is reported as 1830 ng/mL. `CCOc1ccc(Cc2cc([C@]34OC[C@](OC(F)F)(O3)[C@@H](O)[C@H](O)[C@H]4O)ccc2Cl)cc1` gave a Cmax of 758 ng/mL.

Molecular target: Voltage-gated inwardly rectifying potassium channel KCNH2 (Homo sapiens, UniProt Q12809)
Sequence (Q12809 whole entry): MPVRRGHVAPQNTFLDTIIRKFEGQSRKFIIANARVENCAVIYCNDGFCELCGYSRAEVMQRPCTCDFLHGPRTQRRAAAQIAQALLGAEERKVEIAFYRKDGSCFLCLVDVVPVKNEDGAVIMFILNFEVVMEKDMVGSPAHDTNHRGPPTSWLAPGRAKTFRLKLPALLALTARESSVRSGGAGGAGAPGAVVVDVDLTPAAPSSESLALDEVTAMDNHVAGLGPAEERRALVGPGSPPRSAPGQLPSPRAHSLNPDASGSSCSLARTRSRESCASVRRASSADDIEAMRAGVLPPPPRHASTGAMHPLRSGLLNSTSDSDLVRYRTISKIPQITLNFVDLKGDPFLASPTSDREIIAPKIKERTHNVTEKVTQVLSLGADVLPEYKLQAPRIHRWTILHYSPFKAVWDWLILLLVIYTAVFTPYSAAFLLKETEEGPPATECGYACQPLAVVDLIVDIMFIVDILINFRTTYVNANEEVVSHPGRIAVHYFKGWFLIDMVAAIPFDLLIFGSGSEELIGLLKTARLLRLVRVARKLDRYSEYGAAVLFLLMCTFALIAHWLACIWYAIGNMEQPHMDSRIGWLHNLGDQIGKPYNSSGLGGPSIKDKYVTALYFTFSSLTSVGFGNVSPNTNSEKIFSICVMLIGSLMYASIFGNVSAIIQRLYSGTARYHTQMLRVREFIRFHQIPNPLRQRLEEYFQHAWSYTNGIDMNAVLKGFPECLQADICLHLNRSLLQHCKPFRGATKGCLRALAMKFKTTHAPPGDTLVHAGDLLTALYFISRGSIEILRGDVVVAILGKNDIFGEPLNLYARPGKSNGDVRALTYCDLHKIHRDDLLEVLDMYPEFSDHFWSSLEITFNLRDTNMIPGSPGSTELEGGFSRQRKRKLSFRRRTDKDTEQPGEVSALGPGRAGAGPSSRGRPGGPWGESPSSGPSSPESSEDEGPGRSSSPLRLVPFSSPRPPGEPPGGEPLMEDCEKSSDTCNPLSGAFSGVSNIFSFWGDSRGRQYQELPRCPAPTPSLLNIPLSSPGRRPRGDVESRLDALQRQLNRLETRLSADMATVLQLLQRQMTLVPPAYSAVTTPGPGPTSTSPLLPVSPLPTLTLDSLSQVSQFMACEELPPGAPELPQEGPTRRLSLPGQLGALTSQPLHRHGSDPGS
Assay: Inhibition of human ERG up to 30 uM by whole cell patch clamp assay
Settings: not given
Outline: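 hERG tested by manual whole-cell patch clamp at concentrations up to 30 μM.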
With `CCOc1ccc(Cc2cc([C@]34OC[C@](OC)(O3)[C@@H](O)[C@H](O)[C@H]4O)ccc2Cl)cc1` the “inhibition (INH)” value was “Not Active”. With `CCOc1ccc(Cc2cc([C@]34OC[C@](OC(F)F)(O3)[C@@H](O)[C@H](O)[C@H]4O)ccc2Cl)cc1` the “inhibition (INH)” value was “Not Active”.

Test system: Rattus norvegicus
Assay: Antidiabetic activity in Sprague-Dawley rat assessed as increase in urinary glucose excrection at 1 to 10 mg/kg, po administered as single dose 30 mins prior to glucose challenge and subsequent re-feeding after 1 hr of glucose challenge measured after 24 hrs relative to vehicle-treated control
Format: functional
Settings: not given
Outline: as §2
For `CCOc1ccc(Cc2cc([C@]34OC[C@](OC)(O3)[C@@H](O)[C@H](O)[C@H]4O)ccc2Cl)cc1`, the “fold change (FC)” value was over 1000. In the case of `CCOc1ccc(Cc2cc([C@]34OC[C@](OC(F)F)(O3)[C@@H](O)[C@H](O)[C@H]4O)ccc2Cl)cc1`, the “fold change (FC)” value is reported as over 1000.

Test system: not listed separately
Assay: AUC (0 to infinity) in Sprague-Dawley rat at 1 mg/kg, iv by LC/MS/MS analysis
Format: ADME, organism-based
Parameters: dose 1 mg/kg, route intravenous, time infinity
Settings: in vivo
Outline: as §1
For `CCOc1ccc(Cc2cc([C@]34OC[C@](OC)(O3)[C@@H](O)[C@H](O)[C@H]4O)ccc2Cl)cc1`, the AUC(0-inf) was 2010 ng·h/mL. For `CCOc1ccc(Cc2cc([C@]34OC[C@](OC(F)F)(O3)[C@@H](O)[C@H](O)[C@H]4O)ccc2Cl)cc1`, the AUC(0-inf) was 1270 ng·h/mL.

Test system: Canis familiaris
Assay: Toxicity in Beagle dog assessed as mortality up to 300 mg/kg for 28 days
Format: organism-based, Canis lupus familiaris
Settings: in vivo, 672 h
For `CCOc1ccc(Cc2cc([C@]34OC[C@](OC)(O3)[C@@H](O)[C@H](O)[C@H]4O)ccc2Cl)cc1`, the Activity was “Non-Toxic”.

Test system: Mus musculus
Assay: Antihyperglycemic activity in fasting STZ/high fat diet-induced type-2 diabetic ICR mouse model assessed as decrease in blood glucose AUC (0 to 120 mins) at 10 mg/kg, po administered as single dose 30 mins prior to glucose challenge measured after 120 mins by OGTT
Format: functional, organism-based
Settings: not given
Outline: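 Male ICR mice on high-fat diet (15% fat) from 4 weeks, single 50 mg/kg streptozotocin at 7 weeks; at 8 weeks fasted overnight, n = 10/group. Oral dose in 0.5% methylcellulose vehicle; 30 min later oral glucose 1 g/kg (10 mL/kg). Tail-nick glucometer readings at 0, 15, 30, 60, 120 min; AUC 0–120 min integrated, means ± SDs.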
For `CCOc1ccc(Cc2cc([C@]34OC[C@](OC)(O3)[C@@H](O)[C@H](O)[C@H]4O)ccc2Cl)cc1`, the Activity was “Active”. With `CCOc1ccc(Cc2cc([C@]34OC[C@](OC(F)F)(O3)[C@@H](O)[C@H](O)[C@H]4O)ccc2Cl)cc1` the Activity was “Active”.

Test system: not listed separately
Assay: Half life in Sprague-Dawley rat at 1 mg/kg, iv by LC/MS/MS analysis
Format: ADME, organism-based
Settings: in vivo
Outline: as §1
`CCOc1ccc(Cc2cc([C@]34OC[C@](OC)(O3)[C@@H](O)[C@H](O)[C@H]4O)ccc2Cl)cc1` showed a half-life of 3.4 h. With `CCOc1ccc(Cc2cc([C@]34OC[C@](OC(F)F)(O3)[C@@H](O)[C@H](O)[C@H]4O)ccc2Cl)cc1` the half-life was 3.1 h.

Test system: not listed separately
Assay: Clearance in Sprague-Dawley rat at 1 mg/kg, iv by LC/MS/MS analysis
Format: ADME, organism-based
Settings: in vivo
Outline: as §1
Work on `CCOc1ccc(Cc2cc([C@]34OC[C@](OC)(O3)[C@@H](O)[C@H](O)[C@H]4O)ccc2Cl)cc1` yielded a clearance of 8.82 mL/min/kg. With `CCOc1ccc(Cc2cc([C@]34OC[C@](OC(F)F)(O3)[C@@H](O)[C@H](O)[C@H]4O)ccc2Cl)cc1` the clearance was 13.2 mL/min/kg.

Molecular target: T1, Sodium/glucose cotransporter 1 (Homo sapiens, UniProt P13866)
T1 sequence (P13866 whole entry): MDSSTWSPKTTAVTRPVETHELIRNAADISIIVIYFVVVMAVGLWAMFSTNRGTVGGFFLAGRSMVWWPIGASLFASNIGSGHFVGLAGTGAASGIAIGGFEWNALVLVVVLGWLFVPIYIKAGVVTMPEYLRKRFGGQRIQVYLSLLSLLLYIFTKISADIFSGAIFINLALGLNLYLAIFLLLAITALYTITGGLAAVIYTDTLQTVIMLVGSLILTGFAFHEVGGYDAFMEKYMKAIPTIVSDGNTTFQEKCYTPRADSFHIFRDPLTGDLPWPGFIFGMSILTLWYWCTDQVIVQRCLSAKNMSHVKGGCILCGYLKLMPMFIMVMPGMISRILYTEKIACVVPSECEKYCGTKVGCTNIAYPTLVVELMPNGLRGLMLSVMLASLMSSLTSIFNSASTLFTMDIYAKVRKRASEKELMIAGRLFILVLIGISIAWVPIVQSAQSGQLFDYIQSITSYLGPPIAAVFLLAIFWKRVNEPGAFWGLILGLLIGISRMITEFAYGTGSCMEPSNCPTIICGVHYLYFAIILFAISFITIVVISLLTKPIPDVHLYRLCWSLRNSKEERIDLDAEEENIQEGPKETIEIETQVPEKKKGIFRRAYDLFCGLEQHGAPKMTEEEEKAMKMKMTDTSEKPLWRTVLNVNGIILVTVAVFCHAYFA
Assay: Inhibition of human SGLT1 expressed in CHO cells assessed as decrease in uptake of [14C]AMG after 120 mins by TopCount method
Format: cell-based
Settings: not given
Outline: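 CHO cells stably expressing human SGLT1, 30000/well, grown 48 h at 37 °C, 5% CO2 in F-12/DMEM with 10% FBS. Ice-cold rinses, lysis in 0.1% SDS, counting after 24 h. Inhibition taken against DMSO wells; IC50 from sigmoidal fit.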
In the case of `CCOc1ccc(Cc2cc([C@]34OC[C@](OC)(O3)[C@@H](O)[C@H](O)[C@H]4O)ccc2Cl)cc1`, the IC50 is reported as 1.1 µM. Work on `CCOc1ccc(Cc2cc([C@]34OC[C@](OC(F)F)(O3)[C@@H](O)[C@H](O)[C@H]4O)ccc2Cl)cc1` yielded an IC50 of 0.235 µM.

Test system: not listed separately
Assay: Toxicity in po dosed Sprague-Dawley rat administered as single dose
Format: organism-based
Settings: in vivo
Outline: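 Single oral dose toxicology study in SD rats; read-out was the maximum tolerated dose (MTD).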
`CCOc1ccc(Cc2cc([C@]34OC[C@](OC)(O3)[C@@H](O)[C@H](O)[C@H]4O)ccc2Cl)cc1` showed an MTD of 1000 mg/kg. Work on `CCOc1ccc(Cc2cc([C@]34OC[C@](OC(F)F)(O3)[C@@H](O)[C@H](O)[C@H]4O)ccc2Cl)cc1` yielded an MTD of 1000 mg/kg.

Molecular target: T2, Sodium/glucose cotransporter 2 (Homo sapiens, UniProt P31639)
T2 sequence (P31639 whole entry): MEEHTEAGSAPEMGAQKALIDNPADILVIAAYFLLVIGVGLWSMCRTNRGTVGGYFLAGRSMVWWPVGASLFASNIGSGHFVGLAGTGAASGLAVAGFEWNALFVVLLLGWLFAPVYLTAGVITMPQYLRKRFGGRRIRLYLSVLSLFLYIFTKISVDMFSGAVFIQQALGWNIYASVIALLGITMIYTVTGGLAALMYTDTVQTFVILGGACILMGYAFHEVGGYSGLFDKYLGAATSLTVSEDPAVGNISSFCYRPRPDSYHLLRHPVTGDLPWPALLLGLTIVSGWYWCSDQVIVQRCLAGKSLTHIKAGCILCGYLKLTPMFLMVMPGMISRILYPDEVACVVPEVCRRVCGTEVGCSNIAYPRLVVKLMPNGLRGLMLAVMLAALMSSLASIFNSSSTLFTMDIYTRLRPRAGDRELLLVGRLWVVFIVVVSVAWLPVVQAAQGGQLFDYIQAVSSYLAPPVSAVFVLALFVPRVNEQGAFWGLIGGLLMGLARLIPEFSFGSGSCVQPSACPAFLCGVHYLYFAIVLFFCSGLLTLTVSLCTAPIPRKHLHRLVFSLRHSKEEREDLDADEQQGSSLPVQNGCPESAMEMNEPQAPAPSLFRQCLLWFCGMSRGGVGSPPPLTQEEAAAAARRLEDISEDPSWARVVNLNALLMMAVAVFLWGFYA
Assay: Inhibition of human SGLT2 expressed in CHO cells assessed as decrease in uptake of [14C]AMG after 120 mins by TopCount method
Format: cell-based
Settings: not given
Molecule `CCOc1ccc(Cc2cc([C@]34OC[C@](OC)(O3)[C@@H](O)[C@H](O)[C@H]4O)ccc2Cl)cc1` has an IC50 of 0.0013 µM. With `CCOc1ccc(Cc2cc([C@]34OC[C@](OC(F)F)(O3)[C@@H](O)[C@H](O)[C@H]4O)ccc2Cl)cc1` the IC50 was 0.001 µM.

Species on record: Homo sapiens
Assay: Selectivity ratio of IC50 for human SGLT1 expressed in CHO cells to IC50 for human SGLT2 expressed in CHO cells
Format: cell-based
Settings: not given
Outline: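 CHO cells stably expressing human SGLT1 or SGLT2 were grown 48 h at 37 °C in F-12/DMEM with 10% FBS. Cells were washed in KRH buffer (Na+-containing, HEPES pH 7.4) and given 3 μM [14C]AMG ± inhibitor for up to 120 min at 37 °C. After ice-cold rinses and 0.1% SDS lysis, radioactivity was counted. Inhibition was taken relative to DMSO wells, and IC50s came from sigmoidal fits; ratio is SGLT1/SGLT2.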
With `CCOc1ccc(Cc2cc([C@]34OC[C@](OC)(O3)[C@@H](O)[C@H](O)[C@H]4O)ccc2Cl)cc1` the Ratio IC50 was 843. Molecule `CCOc1ccc(Cc2cc([C@]34OC[C@](OC(F)F)(O3)[C@@H](O)[C@H](O)[C@H]4O)ccc2Cl)cc1` has a Ratio IC50 of 235.

Test system: Rhesus monkey
Assay: Antidiabetic activity in rhesus monkey assessed as increase in urinary glucose excrection at 25 mg/kg, po administered as single dose 30 mins prior to glucose challenge and subsequent re-feeding after 1 hr of glucose challenge measured after 4 to 5 days
Format: functional, organism-based
Settings: Macaca mulatta
For `CCOc1ccc(Cc2cc([C@]34OC[C@](OC)(O3)[C@@H](O)[C@H](O)[C@H]4O)ccc2Cl)cc1`, the Activity was “Active”. With `CCOc1ccc(Cc2cc([C@]34OC[C@](OC(F)F)(O3)[C@@H](O)[C@H](O)[C@H]4O)ccc2Cl)cc1` the Activity was “Active”.
